Data: article PMC4547841 (Bioorganic & medicinal chemistry letters, 2013)

Experiments:
[1] = system: hsp90; assay: hsp90 protein level in HeLa cell lysate, western blot; format: cell-based; conditions: 17-AAG 100 nM and 1 μM, normalized to GAPDH and DMSO control, n≥3
In short: (§1)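 HeLa cells treated with test compounds at two concentrations each (100nM and 1μM, or 5μM and 50μM). Cell lysates analysed by western blot. Bands quantitated by densitometry, normalized to GAPDH and to DMSO control. n≥3, mean±SEM.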

[2] = system: FKBP51; assay: FKBP51 protein level in HeLa cell lysate, western blot; format: cell-based; conditions: n≥3
In short: as §1

[3] = system: HSF1; assay: HSF1 protein level in HeLa cell lysate, western blot; format: cell-based; conditions: 17-AAG 100 nM and 1 μM, normalized to GAPDH and DMSO control, n≥3
In short: as §1

[4] = system: HeLa cells; conditions: assay not described; HeLa treated at IC50 and ten-fold over IC50; ref [36]; cited from earlier work
[5] = system: heat shock response; assay: Heat shock response; format: cell-based; conditions: HeLa; 17-AAG 100 nM and 1 μM, CA1 and SM145 5 μM and 50 μM; hsp70, hsp90, HSF1 levels
[6] = system: hsp90; assay: Luciferase refolding assays; format: biochemical; conditions: 17-AAG 1 μM, SM145 50 μM (Figure 3); CA1 in Supplemental Figure S3
In short: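 Refolding of heat-denatured firefly luciferase, read as luciferase activity over time up to 2 h, in two systems: rabbit reticulocyte lysate, and a pure protein system with 1μM hsp70, 0.2μM hsp40, 0.1μM HOP and 0.5μM hsp90. Test compounds at 1μM or 50μM. n=3, mean±SEM.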

[7] = system: glucocorticoid receptor (GR); assay: Glucocorticoid receptor; format: cell-based; conditions: HeLa; 17-AAG 100 nM and 1 μM; n≥3
In short: as §1

[8] = system: hsp90 and TOM70; assay: TPR co-chaperone and hsp90 binding assay, TOM70
In short: (§2)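 Binding of each TPR co-chaperone (Unc45, CHIP, TOM70, HOP, Cyp40, FKBP52, FKBP51) to hsp90 measured with increasing test compound, 0–5μM or 0–10μM depending on compound.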

[9] = system: hsp70; assay: hsp70 protein level in HeLa cell lysate, western blot; format: cell-based; conditions: normalized to GAPDH and DMSO control, n≥3
In short: as §1

[10] = system: hsp90 and FKBP51; assay: TPR co-chaperone and hsp90 binding assay, FKBP51
In short: as §2

[11] = system: FKBP52; assay: FKBP52 protein level in HeLa cell lysate, western blot; format: cell-based; conditions: n≥3
In short: as §1

[12] = system: hsp90 and HOP; assay: TPR co-chaperone and hsp90 binding assay, HOP; conditions: CA1 0–10 μM; some Figure 5 data marked * previously published, ref [31]
[13] = system: hsp90 and Unc45; assay: TPR co-chaperone and hsp90 binding assay, Unc45; conditions: CA1 0–10 μM
In short: as §2

[14] = system: hsp90 and CHIP; assay: TPR co-chaperone and hsp90 binding assay, CHIP; conditions: CA1 at 10 μM
In short: as §2

[15] = system: hsp90 and Cyp40; assay: TPR co-chaperone and hsp90 binding assay, Cyp40; conditions: CA1 at 10 μM
In short: as §2

[16] = system: hsp90 and FKBP52; assay: TPR co-chaperone and hsp90 binding assay, FKBP52; conditions: CA1 0–10 μM; some Figure 5 data marked * previously published, ref [31]
[17] = system: hsp90 and immunophilins; conditions: millimolar concentration; ref [28]; cited from earlier work
[18] = 17-AAG 100 nM and 1 μM, normalized to GAPDH, compared to DMSO

## C=CCNC1=C2C[C@@H](C)C[C@H](OC)[C@H](O)[C@@H](C)/C=C(\C)[C@H](OC(N)=O)[C@@H](OC)/C=C\C=C(/C)C(=O)NC(=CC1=O)C2=O [17-AAG]
[1]
  hsp90 protein level, fold increase: ~3 fold
[2]; [18]
  FKBP51 protein level, fold increase: ~ 2 fold
[3]
  HSF1 protein level, fold increase: ~4 fold
[4]
  IC50: ~100 nM
[5]
  heat shock response triggered: triggering the heat shock response
[6]
  luciferase activity over time: reduce the luciferase activity over time
[7]
  GR protein level: no change
[8]; 17-AAG at 5 μM
  inhibition of TOM70 binding to hsp90: only partially inhibits
[9]; 17-AAG 100 nM and 1 μM
  hsp70 protein level, fold increase: ~ 2.5 fold
[10]; 17-AAG at 5 μM
  inhibition of FKBP51 binding to hsp90: only partially inhibits
[11]; [18]
  FKBP52 protein level, fold increase: ~ 4 fold

## CO[C@H]1[C@H](OC(=O)c2ccc(C)[nH]2)[C@H](O)[C@@H](Oc2ccc3c(O)c(NC(=O)c4c[nH]c(C(=O)Nc5c(O)c6ccc(O[C@H]7OC(C)(C)[C@@H](OC)[C@H](OC(=O)c8ccc(C)[nH]8)[C@@H]7O)c(C)c6oc5=O)c4C)c(=O)oc3c2C)OC1(C)C [CA1, coumermycin A1]
[12]
  effect on binding between hsp90 and HOP: no impact
[13]
  effect on binding between hsp90 and Unc45: no impact
[2]; CA1 5 μM and 50 μM
  FKBP51 protein level: little change
[5]
  heat shock response triggered: the HSR was not triggered
[14]
  inhibition of CHIP binding to hsp90: inhibiting
[6]
  luciferase activity over time: reduce the luciferase activity over time
[15]
  inhibition of Cyp40 binding to hsp90: inhibiting
[8]; CA1 at 10 μM
  inhibition of TOM70 binding to hsp90: inhibiting
[16]
  effect on binding between hsp90 and FKBP52: no impact
[9]; 5 μM and 50 μM
  hsp70 protein level: maintenance of hsp70 protein levels
[10]; CA1 0–10 μM
  effect on binding between hsp90 and FKBP51: no impact
[11]; CA1 at high concentrations, relative to control
  FKBP52 protein level: slightly decreases

## CO[C@@H]1[C@@H](OC(N)=O)[C@@H](O)[C@H](Oc2ccc3c(O)c(NC(=O)c4ccc(O)c(CC=C(C)C)c4)c(=O)oc3c2C)OC1(C)C [novabiocin]
[17]
  disruption of immunophilins from binding to hsp90: disrupts immunophilins from binding to hsp90
